Assay results reported in ChEMBL document CHEMBL4350958, “Rational Design of Short Peptide Variants by Using Kunitzin-RE, an Amphibian-Derived Bioactivity Peptide, for Acquired Potent Broad-Spectrum Antimicrobial and Improved Therapeutic Potential of Commensalism Coinfection of Pathogens” (J Med Chem, 2019).

How the values were obtained:
Staphylococcus aureus [1] = assay: Antibacterial activity against methicillin-resistant Staphylococcus aureus ATCC 43300 measured after 24 hrs; assay type: functional; settings: ATCC 43300, 24 h
Procedure, shortened: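 Broth microdilution modified from NCCLS. Mid-log bacteria at (0.5–1) × 10^5 CFU mL−1 in MHB, mixed with peptides serially diluted in 0.2% BSA. Incubated 24 h at 37 °C, read at A492. MIC taken as lowest concentration giving 95% growth inhibition. At least three independent experiments, each with three technical replicates.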

[2] = Antibacterial activity against Salmonella pullorum ATCC 7913 measured after 24 hrs; assay type: functional, Salmonella enterica subsp. enterica serovar Pullorum; settings: Salmonella enterica, ATCC 7913, 24 h
Procedure, shortened: (§1)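 Broth microdilution adapted from NCCLS. Mid-log bacteria were diluted in MHB to a final (0.5–1) × 10^5 CFU mL−1. Peptides were serially diluted in 0.2% BSA and mixed with an equal volume of cells. After 24 h at 37 °C, MIC was read at A492 as the lowest concentration inhibiting 95% of growth. At least three independent experiments, each with three technical replicates.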

Escherichia coli [3] = assay: Antibacterial activity against Escherichia coli 078 measured after 24 hrs; assay type: functional; settings: Escherichia coli, 078, 24 h; procedure, shortened: as §1
Candida parapsilosis = assay: Antifungal activity against Candida parapsilosis cgmcc2.3989 measured after 48 hrs by broth microdilution method; assay type: functional; settings: Lodderomyces parapsilosis, cgmcc2.3989, 48 h
Procedure, shortened: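 Modified CLSI M27-A2 microdilution. Yeast colonies were diluted in MOPS-buffered RPMI 1640 to a final (0.5–1) × 10^3 CFU mL−1 and mixed with an equal volume of peptide serially diluted in 0.2% BSA. After 48 h at 28 °C, MIC was read at A492 as the lowest concentration inhibiting 95% of growth. At least three independent experiments, each with three technical replicates.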

Escherichia coli [4] = assay: Bactericidal activity against Escherichia coli ATCC 25922 incubated for 24 hrs followed by replating on agar plate and measured after overnight incubation; assay type: functional; settings: ATCC 25922, 24 h, read-out: MBC>99.9
Procedure, shortened: (§2)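 After the 24 h, 37 °C MHB microdilution (0.5–1 × 10^5 CFU mL−1 inoculum, peptides diluted in 0.2% BSA), 50 μL from each well was plated on agar and incubated overnight. MBC was taken as the lowest concentration killing >99.9% of cells. Three or more independent experiments, each with triplicate technical replicates.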

Salmonella typhimurium [5] = assay: Bactericidal activity against Salmonella typhimurium ATCC 14028 incubated for 24 hrs followed by replating on agar plate and measured after overnight incubation; assay type: functional, Salmonella enterica subsp. enterica serovar Typhimurium; settings: Salmonella enterica, ATCC 14028, 24 h; read-out: MBC>99.9
Procedure, shortened: (§3)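 Mid-log bacteria diluted in MHB to (0.5–1) × 10^5 CFU/mL and mixed 1:1 with peptide serially diluted in 0.2% BSA. After 24 h at 37 °C, 50 μL of each mixture was plated on agar and incubated overnight. MBC taken as the lowest concentration killing >99.9% of cells. At least three independent experiments, each with three technical replicates.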

Escherichia coli [6] = assay: Bactericidal activity against Escherichia coli K99 incubated for 24 hrs followed by replating on agar plate and measured after overnight incubation; assay type: functional; settings: K99, 24 h, read-out: MBC>99.9; procedure, shortened: as §3
Escherichia coli [7] = assay: Bactericidal activity against Escherichia coli 078 incubated for 24 hrs followed by replating on agar plate and measured after overnight incubation; assay type: functional; settings: Escherichia coli, 078, 24 h; read-out: MBC>99.9; procedure, shortened: as §2
Salmonella typhimurium [8] = assay: Bactericidal activity against Salmonella typhimurium C7731 incubated for 24 hrs followed by replating on agar plate and measured after overnight incubation; assay type: functional, Salmonella enterica subsp. enterica serovar Typhimurium; settings: Salmonella enterica, C7731, 24 h; read-out: MBC>99.9; procedure, shortened: as §3
Candida tropicalis = assay: Fungicidal activity against Candida tropicalis cgmcc2.1975 incubated for 48 hrs followed by replating on YM agar plate and measured after 48 hrs; assay type: functional
Procedure, shortened: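 Yeast diluted in MOPS-buffered RPMI 1640 to (0.5–1) × 10^3 CFU/mL (CLSI M27-A2, modified) and mixed 1:1 with peptide serially diluted in 0.2% BSA. After 48 h at 28 °C, 50 μL per well was plated on YM agar and incubated 48 h at 28 °C. MFC taken as the lowest concentration killing ≥99.9% of cells. Three or more independent experiments, triplicate wells.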

Erythrocyte = assay: Hemolytic activity in human RBC measured after 1 hr; assay type: ADME, cell-based
Procedure, shortened: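 Fresh healthy-donor human erythrocytes at ~1% (v/v) in PBS pH 7.4, mixed 1:1 with peptide (1–128 µM), 1 h at 37 °C. After centrifugation at 1000×g, supernatant hemoglobin read at 576 nm. Untreated cells set 0% and 0.1% Triton X-100 set 100%. MHC defined as the concentration giving >10% hemolysis. Three or more independent experiments, triplicates.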

Escherichia coli [9] = assay: Antibacterial activity against Escherichia coli ATCC 25922 measured after 18 to 24 hrs in presence of KCl; assay type: functional
Escherichia coli [10] = assay: Antibacterial activity against Escherichia coli ATCC 25922 measured after 18 to 24 hrs in presence of CaCl2; assay type: functional
Escherichia coli [11] = assay: Antibacterial activity against Escherichia coli ATCC 25922 measured after 18 to 24 hrs in presence of FeCl3; assay type: functional
Staphylococcus aureus [12] = assay: Antibacterial activity against Staphylococcus aureus ATCC 29213 measured after 18 to 24 hrs in presence of NaCl; assay type: functional
Staphylococcus aureus [13] = assay: Antibacterial activity against Staphylococcus aureus ATCC 29213 measured after 18 to 24 hrs in presence of KCl; assay type: functional
Staphylococcus aureus [14] = assay: Antibacterial activity against Staphylococcus aureus ATCC 29213 measured after 18 to 24 hrs in presence of FeCl3; assay type: functional
Staphylococcus aureus [15] = assay: Antibacterial activity against Staphylococcus aureus ATCC 29213 measured after 18 to 24 hrs in presence of NH4Cl; assay type: functional
Procedure, shortened: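 MIC broth microdilution (MHB, 0.2% BSA peptide diluent, A492, 95% inhibition) run in the presence of physiological salts at final concentrations of 6 μM NH4Cl or 8 μM ZnCl2. Three independent assays, each with three technical replicates.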

Candida albicans [16] = assay: Antifungal activity against Candida albicans cgmcc2.2086 measured after 48 hrs in presence of NaCl by broth microdilution method; assay type: functional; settings: cgmcc2.2086, 48 h
Candida albicans [17] = assay: Antifungal activity against Candida albicans cgmcc2.2086 measured after 48 hrs in presence of CaCl by broth microdilution method; assay type: functional; settings: cgmcc2.2086, 48 h
[18] = Therapeutic index, ratio of MHC10 for hemolytic activity in human RBC to MIC95 against Candida tropicalis cgmcc2.1975; assay type: toxicity; settings: human red blood cells (erythrocytes), read-out: TI
Procedure, shortened: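 Therapeutic index = MHC divided by MIC. MHC is the lowest concentration giving >10% lysis of human RBC (1 h, 37 °C, 1-128 µM, A576). MIC is 95% growth inhibition by broth microdilution: bacteria in MHB 24 h at 37 °C; Candida in MOPS-buffered RPMI 1640 at (0.5–1) × 10^3 CFU mL−1, 48 h at 28 °C.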

[19] = Conformational stability in 50% trifluoro-ethyl alcohol assessed as alpha-helical structural propensity by measuring absorption spectra at minimum dichroic band at 35 uM by CD spectra analysis; assay type: physicochemical
Procedure, shortened: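 CD spectra from 190 to 250 nm of peptide at 35 μM in 10 mM PBS, 30 mM SDS micelles or 50% TFE, recorded in a 1.0-mm quartz cell. Ellipticity was converted to mean residue ellipticity. Three independent scans, each averaged over more than 3 runs.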

Substance | MIC95 (Staphylococcus aureus [1]) | MIC95 [2] | MIC95 (Escherichia coli [3]) | MIC95 (Candida parapsilosis) | MBC (Escherichia coli [4]) | MBC (Salmonella typhimurium [5]) | MBC (Escherichia coli [6]) | MBC (Escherichia coli [7]) | MBC (Salmonella typhimurium [8]) | MFC<=99.9 (Candida tropicalis) | MHC10 (Erythrocyte) | MIC95 (Escherichia coli [9]) | MIC95 (Escherichia coli [10]) | MIC95 (Escherichia coli [11]) | MIC95 (Staphylococcus aureus [12]) | MIC95 (Staphylococcus aureus [13]) | MIC95 (Staphylococcus aureus [14]) | MIC95 (Staphylococcus aureus [15]) | MIC95 (Candida albicans [16]) | MIC95 (Candida albicans [17]) | other results
H-AARIILRTRFR-NH2 | 16 µM | 8 µM | 4 µM | 64 µM | 16 µM | 32 µM | 8 µM | 8 µM | 32 µM | 64 µM | > 128 µM | 32 µM | > 128 µM | 16 µM | > 128 µM | 32 µM | 16 µM | 16 µM | > 128 µM | > 128 µM | selectivity ratio [18]: 4; Activity [19]: 208 to 222 nm
H-AARIILRWFRR-NH2 | 8 µM | 4 µM | 2 µM | 4 µM | 2 µM | 8 µM | 4 µM | 4 µM | 8 µM | 4 µM | > 128 µM | 2 µM | 4 µM | 2 µM | 32 µM | 4 µM | 4 µM | 4 µM | 16 µM | 32 µM | selectivity ratio [18]: 50.8; Activity [19]: 208 to 222 nm
